Screening results (PubChem)
UBC13 polyUb: inhibitors of human UBC13 polyubiquitin chain formation; P61088; TR-FRET; inhibition, % at 20 µM; hit rate 0.47% among 330,000; AID 485273; in the data active means inhibition above about 45%, passing the limit was not always enough; inconclusive means no clear call, values can overlap the other calls
Target sequence (P61088 whole entry, looked up): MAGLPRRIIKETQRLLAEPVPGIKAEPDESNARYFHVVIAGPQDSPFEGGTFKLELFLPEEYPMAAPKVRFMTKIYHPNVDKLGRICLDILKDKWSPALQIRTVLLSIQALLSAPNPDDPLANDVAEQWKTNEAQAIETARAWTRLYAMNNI
PP1 inh: blocks human PP1-alpha phosphatase, a PP5 counter-screen; P62136; purified PP1alpha, OMFP fluorescence; inhibition, % at 6.7 µM; hit rate 0.9% among 320,000;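 active means inhibition above the mean inhibition of all tested compounds plus 3 SD, computed separately for each screening campaign, cut at about 15% in these data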
Target sequence (P62136 whole entry, looked up): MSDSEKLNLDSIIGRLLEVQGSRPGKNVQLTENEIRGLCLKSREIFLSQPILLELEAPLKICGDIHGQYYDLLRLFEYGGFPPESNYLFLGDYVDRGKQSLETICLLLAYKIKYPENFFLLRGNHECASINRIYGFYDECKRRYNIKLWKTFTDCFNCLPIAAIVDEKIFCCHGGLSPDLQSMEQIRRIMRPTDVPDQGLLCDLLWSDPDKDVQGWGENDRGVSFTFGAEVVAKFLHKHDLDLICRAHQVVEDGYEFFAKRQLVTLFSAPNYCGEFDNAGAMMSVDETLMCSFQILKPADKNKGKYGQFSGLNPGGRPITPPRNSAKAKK
AI-2 QS modul: modulates the Vibrio harveyi AI-2 quorum sensing system; hit rate 0.4% among 300,000; Vibrio harveyi JMH597 AI-2 luminescence/OD600 ratio, 9 h; hits give low values; strain lacks LuxN and CqsS sensors; 0 = neutral-control median; activity change, % at 7.5 µM; in the data active means activity change below about -75%, passing the limit was not always enough; inconclusive means no clear call, values can overlap the other calls;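 further: luminescence divided by OD600 gain over 9 h not by final OD600 alone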
T cruzi inh: blocks replication of Trypanosoma cruzi | hit rate 1.4% among 300,000 | T. cruzi beta-gal in NIH3T3, luminescence, 90 h | inhibition, % (no concentration beside the values);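 active means mean inhibition across valid replicates above about 55%, limit read from the data; inconclusive means mean below that limit but half or more replicates reach it; inactive means mean below it, under half of replicates reach it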;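 further: signal also drops with host cell toxicity which is not excluded here; 0% = plate median of DMSO wells and 100% = zero luminescence signal; higher percent means less beta-gal luminescence so fewer parasites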
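Assay system: NIH/3T3 fibroblasts plus reporter T. cruzi. Amount: NIH/3T3 cells, 5,000 per well. Buffer or medium: DMEM, 2% fetal bovine serum. Doses: compound pinned at 50 nL/well, DMSO. Schedule: ≥90 h infection period, 3 h prior cell attachment. Signal: luminescent β-galactosidase signal after 60 min lysis. Read-out: parasite load inhibition, %.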
p-CIP stab down: p/CIP protein destabilization | Q05BA5 | F442A p/CIP-EGFP cells, EGFP fluorescence, 16 h | decrease of EGFP signal, % at 10 µM | hit rate 0.01% among 290,000 | AID 1984;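 active means EGFP signal decrease of at least 30% at 10 µM or well 3 SD below plate mean, unless failing retest; inactive means the rest, including hits failing retest or dose response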
Casp3 UBC13 ctr: inhibits human caspase-3 in UBC13 counter-screen. shares compounds with UBC13 polyUb. Recombinant caspase-3, Caspase-Glo 3/7 luminescence, 60 min. inhibition, % at 20 µM. hit rate 4% among 1,400. AID 488856;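 active means mean inhibition across replicates above about 26%, limit read from the data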;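 further: plate controls were DMSO with caspase-3 for no effect and DMSO wells lacking enzyme for full effect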
UBC13 conf: human UBC13 polyubiquitin inhibition, confirmed; shares compounds with UBC13 polyUb; inhibition, % at 10 µM; hit rate 68% among 1,400; UBC13 polyubiquitination, TR-FRET, biochemical; in the data active means inhibition above about 45%; inconclusive means no clear call, values can overlap the other calls
* = called active by the depositor; ? = inconclusive; / = no result shown. Shown are actives, neighbours in structure and some others; about 2.8% of the full set was active somewhere.

SMILES	UBC13 polyUb	PP1 inh	AI-2 QS modul	T cruzi inh	p-CIP stab down	Casp3 UBC13 ctr	UBC13 conf
C[C@@H](CN1CCC[C@H]1CN1C(N)=NC[C@@H]1Cc1ccccc1)N1C[C@@H](Cc2ccccc2)N(CCc2ccc(Cl)c(Cl)c2)C1=N	63*	/	/	/	/	-5	70*
Cc1ccc(S(=O)c2snnc2C)cc1 (stereo unspecified)	4	-1	7	6	1	/	/
COc1ccccc1OCCNC(=O)c1cccc(S(=O)(=O)N2CCN(Cc3ccccc3)CC2)c1	70*	3	/	/	/	-3	56*
C#CCOCCOCCOCCNc1nc(N2CCN(C(=O)C([C@@H](C)O)n3cc([C@@H](N)CCCCN)nn3)CC2)nc(N2CCN(C(=O)[C@H](CCCN=C(N)N)n3cc(C(N)[C@@H](C)CC)nn3)CC2)n1 (stereo partly specified)	101*	/	/	/	/	7	111*
Nc1cc(=O)[nH]c(SCC(=O)Nc2ccc(S(=O)(=O)N3CCCC3)cc2)n1	3	/	/	/	/	/	/
NC(=O)CCCn1c(C(=O)c2ccc(Cl)cc2)c2ccc([N+](=O)[O-])cc2[n+]1[O-]	-27	-2	9	37	/	/	/
Nc1ccc2c(c1)C(=O)Cc1ccccc1S2	58*	-1	3	2	-13	1	32
CC[C@H](C)Cc1cn([C@@H](CCCN=C(NC(=O)OC(C)(C)C)NC(=O)OC(C)(C)C)C(=O)NCCCCCCCCCCC(=O)N2CCN(C(=O)OC(C)(C)C)CC2)nn1	54*	9	1	59*	/	-3	27
O=[N+]([O-])c1ccc(/C=N/NC(=S)Nc2ccccc2)o1	-10	0	?	41	-13	/	/
COc1cccc(NC(=O)c2ccc(N3C(=O)C4CC=C(C)CC4C3=O)cc2)c1 (stereo unspecified)	2	-4	16	-5	-3	/	/
COc1ccc(-c2c(-c3cc(OC)cc(OC)c3)n(C)c3ccc(Br)cc23)cc1	48*	1	/	/	/	2	42
COc1ccc(C(=O)Nn2c(SCC(=O)NCc3ccccc3)nc3ccccc3c2=O)cc1	52*	1	43	1	-7	3	58*
Cc1ccc(C(=O)NC(C)c2ccc(-n3ccnc3)cc2)cc1S(=O)(=O)N1CCOCC1 (stereo unspecified)	73*	-3	20	21	/	-1	102*
CN(C)CCCN(C(=O)c1ccc(S(=O)(=O)N(C)Cc2ccccc2)cc1)c1nc2cc3c(cc2s1)OCO3	90*	9	0	34	-8	0	108*
O=C(Cc1cccs1)NCCc1ccc(Cl)cc1	2	-3	21	-6	-3	/	/
COc1cc2nc(N3CCNCC3)nc(N)c2cc1OC	107*	2	20	32	-6	-1	118*
COC(=O)C(Cc1c[nH]c2ccccc12)NC(=O)C(=O)c1c[nH]c2ccccc12 (stereo unspecified)	7	6	15	-22	6	/	/
O=C(/C=C/c1ccc(Br)cc1)c1ccco1	6	-5	23	-1	-5	/	/
Cc1cc(N2CCN(C)CC2)nc2ccc(NC(=S)N3CCN(c4cccc(Cl)c4)CC3)cc12	61*	0	30	50	-1	0	54*
Cc1ccccc1-c1nc(S(=O)(=O)c2ccccc2)c(N2CCCC2)o1	12	/	/	/	/	/	/
COc1ccccc1-c1sc2cc3c(cc2c1C#Cc1cncn1C)OCO3	45*	/	/	/	/	0	38
N#C/C(=C\c1ccc(N2CCOCC2)o1)c1ccccc1	-54	0	14	-10	1	/	/
CC(C)CN(C(=O)CSc1nnc(C2CC2)n1-c1ccccc1)C1CCS(=O)(=O)C1 (stereo unspecified)	0	-3	/	/	/	/	/
C#CCOCCOCCOCCNc1nc(N2CCN(C(=O)C(Cc3ccc(O)cc3)n3cc(C(N)C(C)CC)nn3)CC2)nc(N2CCN(C(=O)C(Cc3ccc(O)cc3)n3cc(C(N)C(C)CC)nn3)CC2)n1 (stereo unspecified)	49*	3	36	-7	-12	0	23
COc1ncc(-c2ccc3c(c2)S(=O)(=O)c2cccc(C(=O)O)c2C3=O)cn1	-8	-2	/	/	/	/	/
SMILES	UBC13 polyUb	PP1 inh	AI-2 QS modul	T cruzi inh	p-CIP stab down	Casp3 UBC13 ctr	UBC13 conf
NC(=S)N=Nc1c(O)[nH]c2cc(F)c(F)cc12	82*	-2	5	-12	-18	-1	99*
Cc1ccccc1NC(=O)c1c(C)[nH]c(=S)c(C#N)c1-c1ccc(Cl)cc1	50*	-5	12	-9	20	-4	?
Cc1c(Cl)cccc1NS(=O)(=O)c1cccc2nsnc12	-9	-9	31	1	-5	/	/
CC(C)[C@H](CN1CCC[C@H]1CN1C(N)=NC[C@H]1C(C)C)N1C[C@@H](Cc2ccccc2)N(CCCC2CCCC2)C1=N	70*	/	/	/	/	1	69*
O=C(Nc1ccc(S(=O)(=O)Nc2ccccc2)cc1)C1COc2ccccc2O1 (stereo unspecified)	10	1	10	-3	-4	/	/
COc1ccc(C(=O)Nc2c(N)nc[nH]c2=O)cc1	0	-4	34	-4	/	/	/
O=C(CCN1CCN(c2ccccc2)CC1)NNC(=O)Cc1ccc(Br)cc1	1	/	/	/	/	/	/
COc1ccc(OCC(=O)NNC(=O)c2ccccn2)cc1	69*	1	-15	-10	-3	-3	96*
C#CCOCCOCCOCCNc1nc(N2CCN(C(=O)[C@H](CCCCN)n3cc([C@@H](N)C(C)CC)nn3)CC2)nc(N2CCN(C(=O)[C@H](Cc3cc4ccccc4[nH]3)n3cc([C@@H](N)C(C)CC)nn3)CC2)n1 (stereo partly specified)	111*	/	/	/	/	-2	114*
c1ccc2c(c1)nc(NCc1ccc3c(c1)OCO3)n2CCN1CCOCC1	6	2	28	16	-32	/	/
O=S(=O)(Nc1cccc(-c2ccc(N3CCCCCC3)nn2)c1)c1ccccc1F	-6	1	7	0	8	/	/
Cc1cc(-c2nnc(-c3cccc(Cl)c3)o2)no1	5	-7	8	1	-10	/	/
O=C(CCNC(=O)c1ccc(Cl)cc1)NNC(=O)c1ccc(F)cc1	0	/	/	/	/	/	/
CCOC(=O)c1c(NC(=O)c2ccc(C)cc2)sc2c1CC(C)(C)NC2(C)C	49*	0	11	32	-8	-3	11
C#CCOCCOCCOCCNc1nc(N2CCN(C(=O)[C@H](CCC(=O)O)n3cc(C(N)[C@H](C)CC)nn3)CC2)nc(N2CCN(C(=O)[C@H](Cc3cc4ccccc4[nH]3)n3cc(C(N)[C@H](C)CC)nn3)CC2)n1 (stereo partly specified)	7	2	12	-11	-6	/	/
CCCn1c2ccccc2c2nc3ccccc3nc21	47*	1	24	13	-7	5	41
